Assay results taken from ChEMBL document CHEMBL1123347, “Topical nonsteroidal antipsoriatic agents. 1. 1,2,3,4-Tetraoxygenated naphthalene derivatives” (J Med Chem, 1986).

What was measured:
[1] = Statistical significance (p value) compared to positive control by Students t-test; type: ADME
In short: (§1)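 Same arachidonic acid ear-edema model: 2 mg total topical dose in acetone, given 60 min before arachidonic acid, with 8 animals per group. Edema is measured by ear plug weight 1 h after arachidonic acid. p values come from Student's t-test against the concurrent arachidonic acid positive control. Thresholds are given as + (≤0.05) and so on.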

Mus musculus [2] = test: Compound was tested for inhibition of arachidonic acid induced mouse ear edema at 2 mg of dose; type: functional
In short: (§2)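 Mouse ear edema induced by arachidonic acid (dissolved in acetone at 100 mg/mL). Test agent is applied topically in acetone, 2 mg/0.02 mL per total dose, 60 min before arachidonic acid. Ear edema is read 1 h later as the weight gain of an 8-mm-diameter ear plug. It is compared with acetone-only and arachidonic acid-only controls run in the same experiment. n = 8 per group; percent inhibition is reported as mean.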

[3] = Partition coefficient (logP); type: physicochemical; details: octanol/water
In short: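 Lipophilicity (log P) measured by 1-octanol-coated reversed-phase HPLC. The mobile phase is pH 7.4 PBS saturated with 1-octanol, run on RP-18 or C-18 packing. A second system is linked to the first through overlapping series. For the most lipophilic analogues that could not be detected, log P is calculated from Free-Wilson-derived substituent constants assuming additivity.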

[4] = Statistical significance, p values as compared to positive control by students t-test; NS=Not significant; type: ADME; in short: as §1
[5] = Statistical significance, p values as compared to positive control by students t-test; I=Insoluble; type: ADME; in short: as §1
Mus musculus [6] = test: Compound was tested for inhibition of arachidonic acid induced mouse ear edema at 2 mg of dose; I=Insoluble; type: functional, organism-based; in short: as §2

Row | Significance [1] | logP [3] | Significance [4] | Significance [5] | Significance ([1]; read-out: Significance) | SMILES | Inhibition (Mus musculus [2]) | inhibition (Mus musculus [6])
1 | <= 0.001 | 7.4 | – | – | – | CCOc1c(OCC)c(OC(=O)C(C)(C)C)c2cc(Cl)ccc2c1OC(=O)C(C)(C)C | 19% | –
2 | <= 0.001 | 7.9 | – | – | – | CC(C)Oc1c(OC(C)C)c(OC(=O)C(C)(C)C)c2cc(Cl)ccc2c1OC(=O)C(C)(C)C | 26% | –
3 | – | – | Not Active | – | – | CSc1c(SC)c(OC(C)=O)c2cc(Cl)ccc2c1OC(C)=O | -2% | –
4 | – | 7.9 | – | Insoluble | – | O=C(Oc1c(Oc2ccccc2)c(Oc2ccccc2)c(OC(=O)c2ccccc2)c2ccccc12)c1ccccc1 | – | Insoluble
5 | <= 0.05 | 2.39 | – | – | – | COc1c(OC)c(OC(C)=O)c2ccccc2c1OC(C)=O | 19% | –
6 | – | 6.6 | Not Active | – | – | COc1c(OC)c(OC(=O)C(C)(C)C)c2cc(Cl)ccc2c1OC(=O)C(C)(C)C | 11% | –
7 | <= 0.01 | 5.4 | – | – | – | COc1c(OC)c(OC(=O)C(C)C)c2cc(Cl)ccc2c1OC(=O)C(C)C | 23% | –
8 | – | 5.6 | Not Active | – | – | CC(=O)Oc1c(Oc2ccccc2)c(Oc2ccccc2)c(OC(C)=O)c2cc(Cl)ccc12 | 5% | –
9 | <= 0.05 | 6.7 | – | – | – | COc1c(OC)c(OC(=O)c2ccccc2)c2cc(Cl)ccc2c1OC(=O)c1ccccc1 | 18% | –
10 | <= 0.001 | 3.44 | – | – | – | CCC(=O)Oc1c(OC)c(OC)c(OC(=O)CC)c2c(OC)cccc12 | 57% | –
11 | <= 0.01 | 3.28 | – | – | – | CCC(=O)Oc1c(OC)c(OC)c(OC(=O)CC)c2cc(OC)ccc12 | 49% | –
12 | <= 0.001 | 6.4 | – | – | – | CCCOc1c(OCCC)c(OC(=O)CC)c2cc(Cl)ccc2c1OC(=O)CC | 30% | –
13 | – | 5.4 | Not Active | – | – | CCCC(=O)Oc1c(OC)c(OC)c(OC(=O)CCC)c2cc(C)c(C)cc12 | 14% | –
14 | <= 0.001 | 3.39 | – | – | – | COc1c(OC)c(OC(C)=O)c2cc(Br)ccc2c1OC(C)=O | 42% | –
15 | <= 0.001 | 2.86 | – | – | – | COc1c(OC)c(OC(C)=O)c2cc(C)ccc2c1OC(C)=O | 40% | –
16 | <= 0.01 | 5.6 | – | – | – | COc1c(OC)c(OC(=O)C(C)(C)C)c2c(OC)cccc2c1OC(=O)C(C)(C)C | 29% | –
17 | – | 7.6 | Not Active | – | – | CCCOc1c(OCCC)c(OC(=O)CCC)c2cc(Cl)ccc2c1OC(=O)CCC | 2% | –
18 | – | 3.16 | Not Active | – | – | COc1c(OC)c(OC(C)=O)c2c(Cl)cccc2c1OC(C)=O | 11% | –
19 | <= 0.01 | 7.5 | – | – | – | CCCOc1c(OCCC)c(OC(=O)C(C)C)c2cc(Cl)ccc2c1OC(=O)C(C)C | 28% | –

Row | Significance [1] | logP [3] | Significance [4] | Significance [5] | Significance ([1]; read-out: Significance) | SMILES | Inhibition (Mus musculus [2]) | inhibition (Mus musculus [6])
20 | <= 0.01 | 2.43 | – | – | – | COc1c(OC)c(OC(C)=O)c2c(OC)cccc2c1OC(C)=O | 47% | –
21 | <= 0.001 | 4.2 | – | – | – | COc1c(OC)c(OC(C)=O)c2c(Sc3ccccc3)cccc2c1OC(C)=O | 42% | –
22 | <= 0.001 | 5.2 | – | – | – | CCOc1c(OCC)c(OC(=O)CC)c2cc(Cl)ccc2c1OC(=O)CC | 50% | –
23 | <= 0.05 | 6.4 | – | – | – | CCOc1c(OCC)c(OC(=O)C(C)C)c2cc(Cl)ccc2c1OC(=O)C(C)C | 11% | –
24 | – | 5.4 | Not Active | – | – | COc1ccc2c(OC(=O)C(C)(C)C)c(OC)c(OC)c(OC(=O)C(C)(C)C)c2c1 | 3% | –
25 | <= 0.001 | 4.3 | – | – | – | CCC(=O)Oc1c(OC)c(OC)c(OC(=O)CC)c2cc(Cl)ccc12 | 49% | –
26 | – | 6.6 | Not Active | – | – | CCC(=O)Oc1c(Oc2ccccc2)c(Oc2ccccc2)c(OC(=O)CC)c2cc(Cl)ccc12 | -15% | –
27 | <= 0.001 | 2.75 | – | – | – | COc1c(OC)c(OC(C)=O)c2cc(F)ccc2c1OC(C)=O | 40% | –
28 | – | 5 | Not Active | – | – | COc1c(OC)c(OC(=O)C(C)C)c2c(C)cccc2c1OC(=O)C(C)C | 12% | –
29 | <= 0.01 | 3.44 | – | – | – | CCC(=O)Oc1c(OC)c(OC)c(OC(=O)CC)c2ccccc12 | 33% | –
30 | <= 0.01 | 3.9 | – | – | – | CCC(=O)Oc1c(OC)c(OC)c(OC(=O)CC)c2c(C)cccc12 | 24% | –
31 | <= 0.001 | 4 | – | – | – | CCOc1c(OCC)c(OC(C)=O)c2cc(Cl)ccc2c1OC(C)=O | 38% | –
32 | – | 2.28 | Not Active | – | – | COc1c(OC)c(OC(C)=O)c2cc(C#N)ccc2c1OC(C)=O | 7% | –
33 | – | 5.8 | Not Active | – | – | CCC(=O)Oc1c(OC(C)C)c(OC(C)C)c(OC(=O)CC)c2cc(Cl)ccc12 | 16% | –
34 | – | 6.1 | Not Active | – | – | COc1c(OC)c(OC(=O)C(C)(C)C)c2c(Cl)cccc2c1OC(=O)C(C)(C)C | 6% | –
35 | <= 0.001 | 3.14 | – | – | – | COc1c(OC)c(OC(C)=O)c2cc(C)c(C)cc2c1OC(C)=O | 19% | –
36 | <= 0.001 | 4.2 | – | – | – | CCC(=O)Oc1c(OC)c(OC)c(OC(=O)CC)c2cc(C)c(C)cc12 | 26% | –
37 | – | 5.69 | Not Active | – | – | COc1c(OC)c(OC(=O)C(C)(C)C)c2ccccc2c1OC(=O)C(C)(C)C | 0% | –
38 | <= 0.01 | 2.51 | – | – | – | COc1c(OC)c(OC(C)=O)c2c(C#N)cccc2c1OC(C)=O | 24% | –

Row | Significance [1] | logP [3] | Significance [4] | Significance [5] | Significance ([1]; read-out: Significance) | SMILES | Inhibition (Mus musculus [2]) | inhibition (Mus musculus [6])
39 | – | 7.7 | Not Active | – | – | CCCC(=O)Oc1c(Oc2ccccc2)c(Oc2ccccc2)c(OC(=O)CCC)c2cc(Cl)ccc12 | -5% | –
40 | – | 6.1 | Not Active | – | – | COc1c(OC)c(OC(=O)C(C)(C)C)c2cc(C)ccc2c1OC(=O)C(C)(C)C | 11% | –
41 | <= 0.001 | 4.61 | – | – | – | COc1c(OC)c(OC(=O)C(C)C)c2ccccc2c1OC(=O)C(C)C | 53% | –
42 | <= 0.01 | 5.9 | – | – | – | CCCCOc1c(OCCCC)c(OC(C)=O)c2cc(Cl)ccc2c1OC(C)=O | 23% | –
43 | – | 8.7 | Not Active | – | – | O=C(Oc1c(Oc2ccccc2)c(Oc2ccccc2)c(OC(=O)c2ccccc2)c2cc(Cl)ccc12)c1ccccc1 | -1% | –
44 | <= 0.001 | 5.5 | – | – | – | CCCC(=O)Oc1c(OC)c(OC)c(OC(=O)CCC)c2cc(Cl)ccc12 | 58% | –
45 | <= 0.001 | 2.39 | – | – | – | COc1ccc2c(OC(C)=O)c(OC)c(OC)c(OC(C)=O)c2c1 | 53% | –
46 | <= 0.001 | 4.6 | – | – | – | CC(=O)Oc1c(OC(C)C)c(OC(C)C)c(OC(C)=O)c2cc(Cl)ccc12 | 19% | –
47 | – | 7.7 | Not Active | – | – | CC(C)C(=O)Oc1c(Oc2ccccc2)c(Oc2ccccc2)c(OC(=O)C(C)C)c2cc(Cl)ccc12 | 0% | –
48 | – | 6.5 | Not Active | – | – | COc1c(OC)c(OC(=O)C(C)(C)C)c2cc(C)c(C)cc2c1OC(=O)C(C)(C)C | 6% | –
49 | – | 6.1 | Not Active | – | – | COc1c(OC)c(OC(=O)C(C)(C)C)c2c(C)cccc2c1OC(=O)C(C)(C)C | 10% | –
50 | <= 0.001 | 4.64 | – | – | – | CCCC(=O)Oc1c(OC)c(OC)c(OC(=O)CCC)c2ccccc12 | 59% | –
51 | <= 0.001 | 5.2 | – | – | – | CCCOc1c(OCCC)c(OC(C)=O)c2cc(Cl)ccc2c1OC(C)=O | 50% | –
52 | – | 2.8 | – | – | < 0.001 | COc1c(OC)c(OC(C)=O)c2c(C)cccc2c1OC(C)=O | 22% | –
53 | <= 0.001 | 3.9 | – | – | – | CCC(=O)Oc1c(OC)c(OC)c(OC(=O)CC)c2cc(C)ccc12 | 39% | –
54 | <= 0.001 | 5.3 | – | – | – | COc1c(OC)c(OC(=O)C(C)C)c2cc(C)c(C)cc2c1OC(=O)C(C)C | 21% | –
55 | – | 2 | Not Active | – | – | COc1c(OC)c(OC(C)=O)c2c(NC(C)=O)cccc2c1OC(C)=O | 6% | –
56 | <= 0.05 | 8.5 | – | – | – | CCCOc1c(OCCC)c(OC(=O)C(C)(C)C)c2cc(Cl)ccc2c1OC(=O)C(C)(C)C | 16% | –
57 | – | 8.7 | – | – | – | CC(C)(C)C(=O)Oc1c(Oc2ccccc2)c(Oc2ccccc2)c(OC(=O)C(C)(C)C)c2cc(Cl)ccc12 | – | Insoluble
